Reference: ChEMBL document CHEMBL4118256, “Second Generation of Mannich Base-Type Derivatives with in Vivo Activity against Trypanosoma cruzi” (J Med Chem, 2018)
The source made the active and inactive calls. No cut-off for these calls is given here.

What was measured:
Mus musculus [1] = experiment: Toxicity in Balb/c mouse assessed as reduction in body mass at 20 mg/kg, po once daily for 5 consecutive days starting from day 75 post infection relative to control; type: organism-based; design: scale not given: the % may be the effect or the level left; conditions: in vivo
Trypanosoma cruzi [2] = experiment: (§1) Antitrypanosomal activity against Trypanosoma cruzi MHOM/Pe/2011/Arequipa DTU 5 trypamastigotes infected in Balb/c mouse assessed as reduction in parasitaemia reactivation in heart tissue at 20 mg/kg, po pretreated once daily for 5 consecutive days starting from day 10 post infection followed by cyclophosphamide-induced immunosuppression on day 100 post infection every 4 days for a maximum of 3 doses measured on day 127 post infection by PCR method; type: functional; design: scale not given: the % may be the effect or the level left
How it was run: (§2)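 Necropsy on day 127 pi after oral treatment and cyclophosphamide immunosuppression. Tissue DNA was amplified by PCR targeting the ~300 bp T. cruzi SOD gene, 200 nM each primer, 30 cycles with 55.5 °C annealing. Products run on 2 % agarose; positive organs counted out of six mice.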

Trypanosoma cruzi [3] = experiment: as §1, with “lung” for “heart”; type: functional; design: scale not given: the % may be the effect or the level left; how it was run: as §2
Trypanosoma cruzi [4] = experiment: Antitrypanosomal activity against Trypanosoma cruzi MHOM/Pe/2011/Arequipa DTU 5 trypamastigotes infected in Balb/c mouse assessed as reduction in Ig-G level in serum at 20 mg/kg, po once daily for 5 consecutive days starting from day 10 post infection measured on day 16 post infection by ELISA; type: functional, organism-based
How it was run: (§3)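 Female BALB/c mice (8-10 weeks, 20-25 g), six per group, infected i.p. with 5 x 10^5 Arequipa bloodstream trypomastigotes. Compound was given orally once daily for 5 days from day 10 or day 75 pi, at 20 mg·kg-1 per day in 5 % DMSO/0.5 % HPMC. Anti-T. cruzi IgG in serum was measured by ELISA with Fe-SOD antigen, read as OD 490 nm.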

Trypanosoma cruzi [5] = experiment: Antitrypanosomal activity against Trypanosoma cruzi MHOM/Pe/2011/Arequipa DTU 5 trypamastigotes infected in Balb/c mouse assessed as reduction in Ig-G level in serum at 20 mg/kg, po pretreated once daily for 5 consecutive days starting from day 75 post infection followed by cyclophosphamide-induced immunosuppression on day 100 post infection every 4 days for a maximum of 3 doses measured on day 127 post infection by ELISA; type: functional, organism-based; how it was run: as §3
Mus musculus [6] = experiment: (§4) Cardiotoxicity in Balb/c mouse infected with Trypanosoma cruzi MHOM/Pe/2011/Arequipa DTU 5 trypamastigotes assessed as decrease in serum LDH level at 20 mg/kg, po once daily for 5 consecutive days starting from day 75 post infection measured on day 81 post infection by biochemical analysis relative to control; type: toxicity, organism-based; design: scale not given: the % may be the effect or the level left; conditions: in vivo
How it was run: (§5)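 Serum clinical chemistry in Arequipa-infected female BALB/c mice. Oral 20 mg·kg-1 per day for 5 days, started day 10 or day 75 pi. Samples taken at day 16 pi or day 81 pi, and on necropsy day. Markers: CK-MB and LDH (U/L), AST, ALT and alkaline phosphatase (U/L), total bilirubin. Results scored relative to infected untreated controls; uninfected reference n = 15.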

Mus musculus [7] = experiment: (§6) Hepatotoxicity in Balb/c mouse infected with Trypanosoma cruzi MHOM/Pe/2011/Arequipa DTU 5 trypamastigotes assessed as increase in ratio of serum AST to GOT level at 20 mg/kg, po once daily for 5 consecutive days starting from day 10 post infection measured on day 16 post infection by biochemical analysis relative to control; type: toxicity, organism-based; conditions: in vivo
Mus musculus [8] = experiment: as §6, with “127” for “16”; type: toxicity, organism-based; conditions: in vivo
Mus musculus [9] = experiment: as §6, with “ALT” for “AST”, “GPT” for “GOT”; type: toxicity, organism-based; conditions: in vivo
Mus musculus [10] = experiment: as §6, with “change” for “increase”, “ALT” for “AST”, “GPT” for “GOT”, “127” for “16”; type: toxicity, organism-based; conditions: in vivo; how it was run: as §5
Mus musculus [11] = experiment: as §6, with “change” for “increase”, “ALT” for “AST”, “GPT” for “GOT”, “75” for “10”, “127” for “16”; type: toxicity, organism-based; conditions: in vivo; how it was run: as §5
Mus musculus [12] = experiment: as §6, with “total bilirubin” for “ratio of serum AST to GOT”, “127” for “16”; type: toxicity, organism-based; conditions: in vivo
Mus musculus [13] = experiment: as §4, with “Hepatotoxicity” for “Cardiotoxicity”, “increase” for “decrease”, “total bilirubin” for “serum LDH”; type: toxicity, organism-based; conditions: in vivo
Mus musculus [14] = experiment: as §4, with “Hepatotoxicity” for “Cardiotoxicity”, “increase” for “decrease”, “alkaline phosphatase” for “serum LDH”, “127” for “81”; type: toxicity, organism-based; conditions: in vivo
Trypanosoma cruzi [15] = experiment: Antitrypanosomal activity against Trypanosoma cruzi MHOM/Pe/2011/Arequipa DTU 5 trypamastigotes infected in Balb/c mouse assessed as reduction in parasitaemia reactivation in muscle tissue at 100 mg/kg, po pretreated once daily for 5 consecutive days starting from day 75 post infection followed by cyclophosphamide-induced immunosuppression on day 100 post infection every 4 days for a maximum of 3 doses measured on day 127 post infection by PCR method; type: functional; design: scale not given: the % may be the effect or the level left
Trypanosoma cruzi [16] = experiment: as §1, with “in adipose” for “in heart”, “at 100” for “at 20”; type: functional; design: scale not given: the % may be the effect or the level left; conditions: pooled result: one value given for 9 cell lines, strains, targets or settings; how it was run: as §2
Mus musculus [17] = experiment: as §6, with “as decrease” for “as increase”, “serum ALT” for “serum AST”, “to GPT” for “to GOT”, “at […]” for “at 20”, “day 127” for “day 16”; type: toxicity, organism-based; design: scale not given: the % may be the effect or the level left; conditions: in vivo
Trypanosoma cruzi [18] = experiment: Antitrypanosomal activity against Trypanosoma cruzi MHOM/Pe/2011/Arequipa DTU 5 trypamastigotes infected in Balb/c mouse assessed as parasitaemia reactivation at 100 mg/kg, po pretreated once daily for 5 consecutive days starting from day 10 post infection followed by cyclophosphamide-induced immunosuppression on day 100 post infection every 4 days for a maximum of 3 doses measured up to 1 week post immunosuppression by Neubauer chamber method; type: functional
Mus musculus [19] = experiment: as §6, with “serum ALT” for “serum AST”, “to GPT” for “to GOT”, “at […]” for “at 20”, “day 75” for “day 10”, “day 81” for “day 16”; type: toxicity, organism-based; conditions: in vivo
Mus musculus [20] = experiment: as §4, with “Hepatotoxicity” for “Cardiotoxicity”, “change” for “decrease”, “total bilirubin” for “serum LDH”, “[…],” for “20 mg/kg,”; type: toxicity, organism-based; conditions: in vivo; how it was run: as §5
Trypanosoma cruzi [21] = experiment: Antitrypanosomal activity against Trypanosoma cruzi MHOM/Pe/2011/Arequipa DTU 5 epimastigotes assessed as effect on parasite glycerol pathway by measuring increase in glycerol excretion at IC25 after 72 hrs by 1H NMR method; type: functional, organism-based
How it was run: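 Arequipa epimastigotes exposed at IC25 for 72 h alongside an untreated control. Excreted catabolites were analysed by 1H NMR, and each peak is reported as % variation versus the control. Three separate determinations.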

O=C(Cn1ccnc1[N+](=O)[O-])NCc1ccccc1 [BENZNIDAZOLE]
Activity (Mus musculus [1]): > 10% | Activity (Trypanosoma cruzi [2]): 33% | Activity (Trypanosoma cruzi [3]): 33% | Activity (Trypanosoma cruzi [4]): Active | Activity (Trypanosoma cruzi [5]): Active | Activity (Mus musculus [6]): <= 30% | Activity (Mus musculus [7]): > 40% | Activity (Mus musculus [8]): > 40% | Activity (Mus musculus [9]): > 40% | Activity (Mus musculus [10]): < 10% | Activity (Mus musculus [11]): < 10% | Activity (Mus musculus [12]): <= 10% | Activity (Mus musculus [13]): <= 30% | Activity (Mus musculus [14]): <= 20%

COc1ccc(C(=O)CCN2CCN(c3ccc(Cl)cc3)CC2)cc1
Activity (Trypanosoma cruzi [15]): 78% | Activity (Trypanosoma cruzi [16]): 89% | Activity (Mus musculus [17]): <= 10% | Activity (Trypanosoma cruzi [18]): 12%

COc1ccc(C(=O)CCN2CCN(c3ccc([N+](=O)[O-])cc3)CC2)cc1
Activity (Mus musculus [19]): <= 30% | Activity (Mus musculus [20]): < 10%

COc1ccc(C(=O)CCN2CCN(c3ccc(F)cc3)CC2)cc1
Activity (Trypanosoma cruzi [21]): Active
